Screening results: PubChem, Broad Institute
Ecoli rRNA inh = inhibits bacterial ribosomal RNA function over humanized ribosomes; 1.6% of 350,000 active; E. coli WT GFP vs humanized-ribosome RFP mutants, fluorescence, 24 h; stronger effect = lower value; DMSO median 0, no signal -100; AID 720706; GFP signal change (wild-type ribosome), % (no concentration beside the values);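 active = significant combined selectivity score with lowered wild-type GFP, culture density cut under 30%, mutant RFP and density less affected; inactive = any of these conditions unmet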
FN deposit inh = fibronectin deposition inhibition. AID 743247. AH1F fibroblasts, Alexa488-fibronectin deposition fluorescence, overnight. inhibition, % at 12.6 µM. 0.086% of 350,000 active;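 active = mean inhibition across replicates of 30% or more, regardless of how many single replicates reach that level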;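 note: positive control wells lacked labelled fibronectin entirely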
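material = AH1F fibroblast monolayer depositing Alexa488-labelled fibronectin into matrix | amount = 10000 AH1F cells/well | buffer or medium = DMEM plus 2% serum, read in PBS | incubation = 1 h cell adhesion before compound, then overnight fibronectin incubation | detection = fluorescence at 485 nm excitation, 525 nm emission | evaluation = percent inhibition as loss of matrix-bound fibronectin fluorescence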
miR122 inh = blocks miR-122 activity in Huh7 sensor cells; activation (reporter increase), % at 12.5 µM; Huh7 miR-122 Renilla luciferase sensor, 48 h; neutral wells = 0, positive control = 100; 0.3% of 340,000 active;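 active = mean replicate activation score at least 90 and every replicate individually at or above 90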;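 note: higher luciferase means less miR-122 activity so hits act as miR-122 inhibitors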
S100A4 MyoIIA = blocks human S100A4 binding to myosin IIA peptide; inhibition, % at 10.7 µM; AID 652163; S100A4/TAMRA-MyoIIA peptide fluorescence polarization; 0.14% of 360,000 active; P26447;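 active = mean inhibition of at least 70% across replicates, with every replicate also reaching that level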
Target sequence (P26447 whole entry, looked up): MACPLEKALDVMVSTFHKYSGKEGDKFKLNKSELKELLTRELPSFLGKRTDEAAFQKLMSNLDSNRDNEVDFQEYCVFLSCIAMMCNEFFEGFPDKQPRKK
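Compound dosing: one dose per compound; test system: human S100A4 monomer with TAMRA-labelled myosin IIA peptide; probe or stimulus: TAMRA-labelled myosin IIA heavy-chain peptide probe, 5 nM; medium: HEPES buffer with Ca2+, pH 7.2; schedule: 5 min incubation before reading; benchmarks: neutral control DMSO, positive control TFP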
HIV Env fusion = blocks HIV Env-driven cell-cell fusion | 1.1% of 360,000 active | inhibition, % at 12.3 µM | HeLa-JRFL Env/CEM21 cell fusion, luciferase | AID 651610;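 active = mean replicate inhibition score of at least 50 and every replicate individually at or above 50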;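 note: 0% = plate neutral controls and 100% = maraviroc near 300 nM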
Vif inh = HIV Vif inhibition; inhibition, % at 7.49 µM; HEK293T cells, Vif self-association by quenched fluorescence, imaging, 24 h; 0.35% of 340,000 active; in the data active = inhibition above about 50%, passing the limit was not always enough
* hit, by the source's call; [ ] = dose if it differs, or a comment. Compounds with a hit are over-represented: about 2.6% of the library has one in this group of screens.

Screening CCOCc1nnc(NC(C)=O)s1 returned FN deposit inh 10.7, miR122 inh 1.4, HIV Env fusion -24.6 and Vif inh 18.8.
`CNC(=O)C[C@H]1CC[C@H]2[C@H](COc3ccc(NC(=O)c4ccccc4Cl)cc3C(=O)N2C)O1` gave Ecoli rRNA inh 1.5, FN deposit inh -6.0, miR122 inh -5.2[16.7 µM], S100A4 MyoIIA 10.4 and HIV Env fusion -10.4[16.7 µM].
Screening c1ccc(Nc2ccc(NCCc3c[nH]c4ccccc34)cc2)cc1 returned Ecoli rRNA inh -23.7*, FN deposit inh 9.7, S100A4 MyoIIA -29.4 and HIV Env fusion -1.7.
For COC(=O)C[C@@H]1CC[C@@H]2[C@@H](COc3ccc(NS(=O)(=O)c4ccccc4F)cc3C(=O)N2C)O1 the results were Ecoli rRNA inh -2.6, FN deposit inh -28.6, miR122 inh -41.7[16.7 µM] and HIV Env fusion -24.5[16.7 µM].
Screening CCCN1[C@@H]2c3ccc(C4=CCCC4)c(=O)n3C[C@@H]2[C@@H](CO)[C@@H]1C(=O)NCC returned Ecoli rRNA inh 1.4, miR122 inh 2.4[16.7 µM] and S100A4 MyoIIA -2.2.
COCC(=O)Nc1ccc2c(c1)OC[C@@H](C)N(C(=O)C1CCCC1)C[C@H](C)[C@@H](OC)CN(C)C2=O was read as Ecoli rRNA inh -0.9, FN deposit inh 1.4, miR122 inh 3.6[16.7 µM] and HIV Env fusion -13.2[16.7 µM].
COc1ccc2c3c(n(C)c2c1)[C@H](CO)NCC31CCN(S(=O)(=O)c2cccc(F)c2)CC1 was read as Ecoli rRNA inh -0.6.
Screening Cc1cc(Oc2ccc(Cl)cc2)nc(-c2ccccn2)n1 returned Ecoli rRNA inh -32.7*, FN deposit inh -9.5, miR122 inh -4.7, S100A4 MyoIIA 0.8, HIV Env fusion 4.3 and Vif inh -8.3.
For O=C(O)c1ccn2c(C(=O)c3ccccc3)c(-c3ccccc3)cc2c1 the results were Ecoli rRNA inh -25.8*, FN deposit inh 4.4, miR122 inh -0.2, S100A4 MyoIIA -3.8, HIV Env fusion -1.9 and Vif inh 2.0.
C/C=C/c1ccc2c(c1)O[C@H](CN(C)C(=O)C1CCCCC1)[C@@H](C)CN([C@H](C)CO)S2(=O)=O was read as Ecoli rRNA inh -4.9, S100A4 MyoIIA -5.3 and HIV Env fusion 0.0[16.7 µM].
`CC(C)[C@@H](C)NC(=O)N(C)C[C@@H]1OCc2ccccc2-c2c(n(C)c3ccccc23)C(=O)N([C@H](C)CO)C[C@H]1C` gave Ecoli rRNA inh 2.2 and FN deposit inh -9.7.
`CCCCCCCCCCCCCCCC[n+]1ccc(/C=N/O)cc1` gave Ecoli rRNA inh -37.1*, S100A4 MyoIIA -2.5, HIV Env fusion 88.7* and Vif inh -4.2.
For COc1ccc(NC(=O)Nc2cccc3c2O[C@H](CN(C)S(=O)(=O)c2ccc(F)cc2)[C@H](C)CN([C@@H](C)CO)C3=O)cc1 the results were Ecoli rRNA inh -1.1, miR122 inh -0.6[16.7 µM] and HIV Env fusion -17.0[16.7 µM].
Screening Cc1sc2nc(CSCC(=O)Nc3ccc(C(F)(F)F)cc3)[nH]c(=O)c2c1C returned Ecoli rRNA inh -3.0, FN deposit inh -3.7, S100A4 MyoIIA -6.5, HIV Env fusion 77.8* and Vif inh 15.2.
For CCOC(=O)CCc1c(C)c2ccc(OC3CCCCC3=O)cc2oc1=O (stereo unspecified) the results were Ecoli rRNA inh -21.3*, FN deposit inh -9.3, miR122 inh -3.2, S100A4 MyoIIA 16.4 and HIV Env fusion -2.2.
Screening COc1ccc(Cl)cc1NC(=O)CN(C)C(=O)c1sccc1-c1ccccc1 returned Ecoli rRNA inh -33.3*, FN deposit inh -8.5, miR122 inh 9.2, S100A4 MyoIIA -2.1, HIV Env fusion 15.0 and Vif inh -13.3.
For Cc1cccc(-n2ccnc2SCC(=O)Nc2cc(C)on2)c1 the results were miR122 inh -6.0 and Vif inh 16.7.
Screening Cc1ccccc1C(=O)NNC(=S)NC(=O)COc1ccccc1 returned Ecoli rRNA inh -22.0*, S100A4 MyoIIA 5.2 and Vif inh -4.9.
`O=C(OCc1c(-c2ccccc2)ncc2ccccc12)c1ccc(Br)cc1` gave Ecoli rRNA inh 6.4, FN deposit inh 1.3, miR122 inh 3.0, S100A4 MyoIIA 0.0, HIV Env fusion 14.0 and Vif inh -3.4.
CCOC(=O)CC(=O)CSc1ncnc2c1oc1ccccc12 was read as Vif inh 56.5*.
COc1ccc(Cn2nnnc2C(c2cc3cccc(C)c3[nH]c2=O)N2CCOCC2)cc1 (stereo unspecified) was read as FN deposit inh -10.2, miR122 inh -18.0, HIV Env fusion 86.0* and Vif inh -15.4.
`C=C[C@H](Cc1ccccc1)N(Cc1ccccc1)S(=O)(=O)N(Cc1ccccc1)[C@H](C=C)Cc1ccccc1` gave Ecoli rRNA inh 6.0, FN deposit inh 14.0, S100A4 MyoIIA -1.7, HIV Env fusion 60.8* and Vif inh 0.7.
For Cc1ccc2nc(NC(=S)NC(=O)c3ccco3)sc2c1 the results were Ecoli rRNA inh -15.4*, FN deposit inh -0.5, S100A4 MyoIIA 3.2 and Vif inh 1.0.
Screening O=[N+]([O-])c1ccc(C2CCCC/C2=N/OCc2ccc(F)cc2)c([N+](=O)[O-])c1 (stereo unspecified) returned miR122 inh -1.3, HIV Env fusion 64.8* and Vif inh 10.1.
CCC1Nc2ncnc(N3CCc4ccccc4C3)c2N(Cc2ccc(Cl)cc2)C1=O (stereo unspecified) was read as Ecoli rRNA inh -17.4*, FN deposit inh 3.4, miR122 inh -5.4, S100A4 MyoIIA -25.6, HIV Env fusion -11.0 and Vif inh -2.6.
CCc1n[nH]c(=S)n1/N=C/c1c(O)ccc2ccccc12 was read as Ecoli rRNA inh -10.0, FN deposit inh -3.2, miR122 inh 4.3, S100A4 MyoIIA 5.3, HIV Env fusion 56.1* and Vif inh 3.1.
COc1ccc(/C=N/NC(=O)c2cc(C(C)(C)C)[nH]n2)cc1COc1ccc(F)cc1F was read as Ecoli rRNA inh -24.4*, FN deposit inh -10.3, miR122 inh -4.6, S100A4 MyoIIA -6.4, HIV Env fusion -0.8 and Vif inh -1.5.
